Our source for the Activity and EC50 values is ChEMBL document CHEMBL3745614, “Potent and selective N-(4-sulfamoylphenyl)thiourea-based GPR55 agonists” (Eur J Med Chem, 2016).

The EC50 is the concentration that produces a half-maximal response.

Active and inactive are the calls of the source. No cut-off for these calls is given here.

Test [1] addresses T1, G-protein coupled receptor 55 (Homo sapiens, UniProt Q9Y2T6). In words: Agonist activity at human GPR55 expressed in CHOK1 cells at 10 uM by pathHunter beta-arrestin assay relative to LPI. The format is cell-based. The following applies: CHO-K1. Summed up: (§1)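 PathHunter eXpress GPR55 CHO-K1 β-arrestin kit run per the kit protocol, compounds screened at 10 μM. Luminescence read and expressed as percentage of the signal from bovine liver LPI at 1 μM. Mean with range of two experiments, each done in duplicate.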

The target in test [2] is Cannabinoid receptor 1 (Homo sapiens) (UniProt P21554). The test is described as follows: Agonist activity at CBR1 (unknown origin) assessed as [35S]GTPgammaS binding at 10 uM by […] assay relative to control. The format is functional.
Sequence of Cannabinoid receptor 1 (Homo sapiens) (P21554 whole entry, the tested form may be a part): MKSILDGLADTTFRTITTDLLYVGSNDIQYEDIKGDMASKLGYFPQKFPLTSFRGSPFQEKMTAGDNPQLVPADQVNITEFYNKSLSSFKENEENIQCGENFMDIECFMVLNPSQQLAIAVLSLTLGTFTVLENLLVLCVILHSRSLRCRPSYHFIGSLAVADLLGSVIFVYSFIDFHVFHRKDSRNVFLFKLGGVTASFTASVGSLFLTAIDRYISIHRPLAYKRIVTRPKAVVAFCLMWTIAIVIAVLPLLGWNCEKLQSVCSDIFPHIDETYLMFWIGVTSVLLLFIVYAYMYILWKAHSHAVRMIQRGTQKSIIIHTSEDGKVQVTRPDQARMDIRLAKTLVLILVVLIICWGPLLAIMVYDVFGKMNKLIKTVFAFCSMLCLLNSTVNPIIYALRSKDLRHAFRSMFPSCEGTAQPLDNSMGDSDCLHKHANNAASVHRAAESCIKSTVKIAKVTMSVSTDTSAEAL
The target in test [3] is Cannabinoid receptor 2 (Homo sapiens) (UniProt P34972). The test is described as follows: Antagonist activity at human CBR2 assessed as [35S]GTPgammaS binding at 10 uM by […] assay relative to control. Also noted: scale not given: the % may be the effect or the level left. It is filed as functional.
Sequence of Cannabinoid receptor 2 (Homo sapiens) (P34972 whole entry): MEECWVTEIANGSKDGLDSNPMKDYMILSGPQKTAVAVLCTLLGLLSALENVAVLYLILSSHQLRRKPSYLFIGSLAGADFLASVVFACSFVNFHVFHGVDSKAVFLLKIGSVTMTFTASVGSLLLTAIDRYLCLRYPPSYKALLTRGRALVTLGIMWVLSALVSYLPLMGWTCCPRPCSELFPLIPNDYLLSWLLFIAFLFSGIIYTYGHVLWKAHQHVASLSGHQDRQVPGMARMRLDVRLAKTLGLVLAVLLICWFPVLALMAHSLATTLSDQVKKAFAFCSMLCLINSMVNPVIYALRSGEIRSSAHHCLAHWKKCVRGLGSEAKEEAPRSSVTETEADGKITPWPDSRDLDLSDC
Test [4] has the same target. In words: Agonist activity at CBR2 (unknown origin) assessed as [35S]GTPgammaS binding at 10 uM by […] assay relative to control. It is filed as functional. (In general: Binding of GTPγS marks nucleotide exchange on a G protein.)
Test [5] concerns the target T2, Fatty-acid amide hydrolase 1 (Homo sapiens) (UniProt O00519).
T2 sequence (whole entry): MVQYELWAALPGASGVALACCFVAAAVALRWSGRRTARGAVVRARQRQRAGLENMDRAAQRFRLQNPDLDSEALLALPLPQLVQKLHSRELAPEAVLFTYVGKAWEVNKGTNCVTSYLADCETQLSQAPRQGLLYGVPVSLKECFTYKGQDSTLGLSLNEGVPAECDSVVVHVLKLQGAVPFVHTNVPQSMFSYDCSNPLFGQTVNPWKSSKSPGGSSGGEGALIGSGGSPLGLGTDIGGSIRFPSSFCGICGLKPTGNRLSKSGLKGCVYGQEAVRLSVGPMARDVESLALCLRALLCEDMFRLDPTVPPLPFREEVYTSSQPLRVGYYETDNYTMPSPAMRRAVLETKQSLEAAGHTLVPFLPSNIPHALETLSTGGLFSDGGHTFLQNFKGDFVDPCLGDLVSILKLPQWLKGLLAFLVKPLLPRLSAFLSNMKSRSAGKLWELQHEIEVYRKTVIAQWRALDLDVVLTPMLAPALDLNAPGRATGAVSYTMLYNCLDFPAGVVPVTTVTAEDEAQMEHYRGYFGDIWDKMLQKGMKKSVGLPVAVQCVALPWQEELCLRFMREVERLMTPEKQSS
In words: Inhibition of human FAAH expressed in African green monkey COS-7 cell membranes using [3H]-AEA as substrate assessed as residual activity at 10 uM preincubated for 10 mins followed by substrate addition measured after 10 mins by liquid scintillation counting analysis relative to control. Summed up:
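Membranes of COS-7 cells overexpressing hFAAH, 1 μg protein per incubation. Substrate 20 μM AEA including 10 nM [3H]AEA (60 Ci/mmol). Compounds tested at 10 μM.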

The target of test [6] is T3, Monoglyceride lipase (Homo sapiens) (UniProt Q99685).
T3 sequence (whole entry): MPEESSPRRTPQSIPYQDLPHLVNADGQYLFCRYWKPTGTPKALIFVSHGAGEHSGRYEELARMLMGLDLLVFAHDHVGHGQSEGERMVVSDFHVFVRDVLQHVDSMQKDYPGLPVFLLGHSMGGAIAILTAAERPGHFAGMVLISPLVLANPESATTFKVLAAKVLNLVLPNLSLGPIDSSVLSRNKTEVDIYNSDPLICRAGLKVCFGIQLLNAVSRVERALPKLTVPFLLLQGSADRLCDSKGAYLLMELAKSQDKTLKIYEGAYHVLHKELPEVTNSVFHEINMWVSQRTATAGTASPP
The test is described as follows: Inhibition of human MGL expressed in […] cells using 2AG as substrate assessed as residual activity at 10 uM preincubated for 10 mins followed by substrate addition measured after 10 mins by HPLC analysis. It is filed as cell-based. The essentials: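 Lysates of HEK cells overexpressing hMGL, 2.5 μg protein per incubation, substrate at 50 μM. Compounds tested at 10 μM.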

The target of test [7] is T4, Lysophosphatidylserine lipase ABHD12 (Homo sapiens) (UniProt Q8N2K0).
T4 sequence (whole entry): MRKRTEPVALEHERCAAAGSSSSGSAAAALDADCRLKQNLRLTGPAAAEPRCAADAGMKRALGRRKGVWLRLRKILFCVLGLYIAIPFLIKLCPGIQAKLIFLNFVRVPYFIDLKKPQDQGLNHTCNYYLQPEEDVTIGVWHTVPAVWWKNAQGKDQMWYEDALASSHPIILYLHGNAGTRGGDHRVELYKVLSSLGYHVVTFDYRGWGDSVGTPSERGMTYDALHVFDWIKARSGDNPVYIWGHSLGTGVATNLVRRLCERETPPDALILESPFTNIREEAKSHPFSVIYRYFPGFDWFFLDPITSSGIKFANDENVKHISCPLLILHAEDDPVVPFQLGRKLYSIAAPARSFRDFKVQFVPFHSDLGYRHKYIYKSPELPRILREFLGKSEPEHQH
In words: Inhibition of human ABHD12 expressed in […] cells using 2-AG as substrate assessed as glycerol liberation at 1 uM preincubated for 30 mins followed by 2-AG addition measured for 90 mins by fluorescent glycerol assay relative to control. Set-up: scale not given: the % may be the effect or the level left. It is filed as cell-based. Summed up: (§2)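 Lysates of HEK293 cells transiently overexpressing hABHD6 or hABHD12, 0.3 μg protein/well. Pretreated 30 min with DMSO or compound, then 2-AG added (12.5 μM final). Glycerol release coupled enzymatically to H2O2-dependent resorufin formation; fluorescence (ex 530/em 590 nm) followed kinetically for 90 min.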

Test [8] concerns the target T5, Monoacylglycerol lipase ABHD6 (Homo sapiens) (UniProt Q9BV23).
T5 sequence (whole entry): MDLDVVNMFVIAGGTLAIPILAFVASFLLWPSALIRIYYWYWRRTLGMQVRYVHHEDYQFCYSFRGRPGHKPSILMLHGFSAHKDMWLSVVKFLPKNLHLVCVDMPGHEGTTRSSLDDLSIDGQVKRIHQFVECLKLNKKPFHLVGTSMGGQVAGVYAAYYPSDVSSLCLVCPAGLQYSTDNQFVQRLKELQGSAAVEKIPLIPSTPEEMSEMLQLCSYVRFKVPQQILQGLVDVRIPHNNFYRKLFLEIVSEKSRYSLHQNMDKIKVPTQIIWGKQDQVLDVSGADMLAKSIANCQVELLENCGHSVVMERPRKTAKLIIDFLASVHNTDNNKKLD
In words: Inhibition of human ABHD6 expressed in […] cells using 2-AG as substrate assessed as glycerol liberation at 1 uM preincubated for 30 mins followed by 2-AG addition measured for 90 mins by fluorescent glycerol assay relative to control. The format is cell-based. Also noted: scale not given: the % may be the effect or the level left. Summed up:
as §2

In test [9] the target is T1, G-protein coupled receptor 55. In words: Agonist activity at human GPR55 expressed in CHOK1 cells at 10 uM by pathHunter beta-arrestin assay relative to control. It is filed as cell-based. The following applies: CHO-K1. Summed up:
as §1

The target is the same in test [10]. In words: Agonist activity at human GPR55 expressed in HEK293 cells assessed as calcium signalling at 10 uM by fura 2-based digital epifluorescence microscopy. It is filed as functional, cell-based.
For test [11], the target named is Cannabinoid receptor 1 (Homo sapiens) (UniProt P21554). The test is described as follows: Antagonist activity at human CBR1 assessed as [35S]GTPgammaS binding at 10 uM by radiometric assay relative to control. Also noted: scale not given: the % may be the effect or the level left.
Test [12] deals with T1, G-protein coupled receptor 55. The test is described as follows: Agonist activity at human GPR55 expressed in HEK293 cells assessed as calcium signalling by fura 2-based digital epifluorescence microscopy. It is filed as functional, cell-based. The essentials: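 HEK293 cells stably expressing GPR55, grown on poly-L-lysine coated glass coverslips and serum-starved overnight. Compounds applied by bath perfusion in HEPES-buffered saline at 30-32 °C. Single-cell fura 2 ratiometric imaging (350/380 nm) every 5 s. Peak responses pooled from 24 cells (12 random cells from each of two experiments) per concentration; EC50 with 95% CI from concentration-response curves. ARA-LPI used as reference agonist.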

The target in test [13] is T4, Lysophosphatidylserine lipase ABHD12 (Homo sapiens). The test is described as follows: Inhibition of human ABHD12 expressed in […] cells using 2-AG as substrate assessed as glycerol liberation at 10 uM preincubated for 30 mins followed by 2-AG addition measured for 90 mins by fluorescent glycerol assay relative to control. The format is cell-based. Set-up: scale not given: the % may be the effect or the level left. Summed up: as §2

In test [14] the target is T5, Monoacylglycerol lipase ABHD6 (Homo sapiens). The test is described as follows: Inhibition of human ABHD6 expressed in […] cells using 2-AG as substrate assessed as glycerol liberation at 10 uM preincubated for 30 mins followed by 2-AG addition measured for 90 mins by fluorescent glycerol assay relative to control. The format is cell-based. Also noted: scale not given: the % may be the effect or the level left. The essentials:
as §2

T1 sequence (Q9Y2T6 whole entry): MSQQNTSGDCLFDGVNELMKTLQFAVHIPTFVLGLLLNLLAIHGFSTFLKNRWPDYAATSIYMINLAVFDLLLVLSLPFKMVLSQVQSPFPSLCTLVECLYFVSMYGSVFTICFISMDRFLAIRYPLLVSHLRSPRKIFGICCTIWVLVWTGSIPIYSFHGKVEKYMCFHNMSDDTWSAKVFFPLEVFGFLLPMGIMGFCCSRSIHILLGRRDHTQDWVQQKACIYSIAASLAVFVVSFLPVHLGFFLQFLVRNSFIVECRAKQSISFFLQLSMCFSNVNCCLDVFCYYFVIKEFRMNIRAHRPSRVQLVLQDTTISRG

In the case of `O=C(NC(=S)Nc1ccc(S(=O)(=O)NCCc2c[nH]c3ccccc23)cc1)c1ccc(-c2ccccc2)cc1`, the Activity in [1] stood at 90%; in [2], 103%; in [3], 106%; in test [4] it was 96%; in test [5] it was 85%; in [6], 102%. Further, the Activity came to 101% in [7], 99% in test [8], 132% in test [9] and 94% in test [11]. Also, the outcome in [10] was inactive.

On to `O=C(NC(=S)Nc1ccc(S(=O)(=O)NCc2ccc(F)cc2)cc1)c1ccc(-c2ccccc2)cc1`, for which the Activity in [1] was found to be 185%; in [2] it was 99%; in [3], 88%; in test [4] it was 87%; in [5], 100%; in test [6] it was 98%. Besides, the Activity in [7] is 96%; in test [8], 95%; in test [9], 266%; in [11], 91%. The EC50 in test [12] came to 2 nM.

Turning to `O=C(NC(=S)Nc1ccc(S(=O)(=O)NCCc2ccccc2)cc1)c1ccc(-c2ccccc2)cc1`, the Activity in test [1] came to 117%; in test [2], 103%; in test [3] it was 103%; in test [4] it was 94%; in test [5], 94%; in test [6] it was 99%. The Activity in test [7] was determined as 101%; in test [8], 99%; in test [9] it was 173%; in test [11] it was 91%. In addition, the EC50 in test [12] was 39.2 nM.

With `COc1ccc(CNS(=O)(=O)c2ccc(NC(=S)NC(=O)c3ccc(-c4ccccc4)cc3)cc2)cc1`, the Activity in test [1] is 157%; in [2], 101%; in [3] it was 101%; in test [4] it was 103%; in test [5], 94%; in [6], 105%. The Activity in test [7] worked out at 100%; in [8], 101%; in [9], 230%; in test [11], 99%. Besides, the concentration for a half-maximal effect (EC50) in [12] came out at 7.7 nM.

Turning to `O=C(NC(=S)Nc1ccc(S(=O)(=O)NCc2ccc(I)cc2)cc1)c1ccc(-c2ccccc2)cc1`, the Activity in test [1] turned out to be 107%; in test [2], 100%; in test [3], 95%; in test [4] it was 95%; in test [5], 93%; in test [6], 98%. In addition, the Activity in test [7] is 100%; in [8], 103%; in test [9], 157%; in test [11] it was 98%. Besides, in test [10], the result was inactive.

Take `O=C(NC(=S)Nc1ccc(S(=O)(=O)NCc2ccco2)cc1)c1ccc(-c2ccccc2)cc1`: the Activity was found to be 168% in [1]; 100% in [2]; 99% in test [3]; 97% in test [4]; 91% in test [5]; 93% in test [6]. For the same molecule, the Activity in test [7] amounted to 101%; in test [8], 91%; in test [9] it was 246%; in [11] it was 91%. Further, in test [12], the 50% effective concentration (EC50) was found to be 2 nM.

Turning to `O=C(NCc1ccccc1)c1ccc(NC(=S)NC(=O)c2ccc(-c3ccccc3)cc2)cc1`, the Activity in [1] was found to be 67%; in test [2], 116%; in test [3] it was 88%; in test [4], 111%; in test [5], 83%; in [6], 103%. The Activity in [7] worked out at 100%; in [8], 96%; in test [9], 100%; in test [11], 91%. The EC50 in test [12] is greater than 10000 nM.

For the molecule `CC(C)CNS(=O)(=O)c1ccc(NC(=S)NC(=O)c2ccc(-c3ccccc3)cc2)cc1`, the Activity amounted to 165% in test [1]; 119% in test [2]; 86% in [3]; 85% in test [4]; 105% in [5]; 107% in [6]. Further, the Activity worked out at 65% in test [13]; 95% in test [7]; 59% in test [14]; 106% in [8]; 242% in test [9]; 93% in test [11]. For the same molecule, the concentration giving a half-maximal response (EC50) in [12] was found to be 30.9 nM.
